Source: PubChem
This is a sample that favours compounds with a hit; in the whole collection about 3.4% have one here.
IMP-1 inh: inhibitors of Pseudomonas aeruginosa IMP-1 metallo-beta-lactamase | purified IMP-1, nitrocefin hydrolysis, epi-absorbance fluorescence | 0.45% of 290,000 active | inhibition, % at 5.6 µM | AID 1556;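 active means inhibition above the mean plus 3 SD of all compounds in the same screening run, cut at about 4.5% in these data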
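System: purified IMP-1 / Input: IMP-1 dispensed at 0.2 nM / Medium: 50 mM HEPES pH 7.1, 50 µM ZnSO4, 0.05% Brij 35 / Timing: 15 min enzyme–compound preincubation, then 25 min nitrocefin reaction, 25 °C / Technique: plate fluorescence quenching by hydrolysis product, ex 480/em 530 nm / Repeats: singlicate testing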
CHT PAM: human CHT allosteric activation; CHT-expressing cells, membrane potential dye, choline EC20; stronger effect = higher value; LV-AA mutant CHT in HEK293 cells; 0.49% of 310,000 active; B-score at 10 µM;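 active means initial fluorescence not abnormally high and integrated response B-score, plate-corrected, over 3 SD above library mean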
TMEM16A inh: blocks the mouse calcium-activated chloride channel TMEM16A; normalized B-score (activity score, 25-100; higher = stronger inhibition) at 10 µM; AID 588511; HEK293 TMEM16A/YFP iodide influx fluorescence, ionomycin; Q8BHY3; 1.2% of 310,000 active;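 active means ratio plate-corrected score three or more library SD toward inhibition, starting fluorescence score within five deviations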;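 further: score derived from kinetic fluorescence span divided by baseline fluorescence per well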
Target sequence (Q8BHY3 whole entry, looked up): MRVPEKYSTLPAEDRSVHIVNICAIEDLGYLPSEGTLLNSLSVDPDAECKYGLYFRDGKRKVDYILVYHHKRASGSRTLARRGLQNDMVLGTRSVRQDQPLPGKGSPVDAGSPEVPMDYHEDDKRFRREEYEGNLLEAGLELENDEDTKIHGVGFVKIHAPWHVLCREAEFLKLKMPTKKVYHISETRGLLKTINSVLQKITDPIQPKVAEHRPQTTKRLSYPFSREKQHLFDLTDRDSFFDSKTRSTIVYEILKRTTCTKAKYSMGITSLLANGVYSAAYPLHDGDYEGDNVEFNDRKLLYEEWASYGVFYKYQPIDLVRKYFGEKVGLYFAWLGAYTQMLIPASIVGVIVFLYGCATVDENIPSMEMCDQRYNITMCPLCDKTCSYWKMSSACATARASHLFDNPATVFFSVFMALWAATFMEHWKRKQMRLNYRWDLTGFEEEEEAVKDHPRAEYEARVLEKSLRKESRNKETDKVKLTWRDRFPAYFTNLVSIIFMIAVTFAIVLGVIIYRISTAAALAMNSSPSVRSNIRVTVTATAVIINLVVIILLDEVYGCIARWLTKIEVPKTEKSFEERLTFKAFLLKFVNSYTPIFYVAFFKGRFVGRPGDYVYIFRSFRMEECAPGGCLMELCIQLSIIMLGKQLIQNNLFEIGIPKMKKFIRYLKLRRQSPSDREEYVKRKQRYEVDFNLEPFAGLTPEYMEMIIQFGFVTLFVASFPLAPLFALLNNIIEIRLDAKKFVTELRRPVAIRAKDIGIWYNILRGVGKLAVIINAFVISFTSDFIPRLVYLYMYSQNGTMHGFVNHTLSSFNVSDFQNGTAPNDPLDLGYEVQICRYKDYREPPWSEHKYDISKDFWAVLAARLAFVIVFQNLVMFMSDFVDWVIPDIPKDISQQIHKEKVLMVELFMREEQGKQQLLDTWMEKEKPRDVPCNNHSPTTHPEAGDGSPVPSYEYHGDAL
VIM-2 inh: inhibitors of Pseudomonas aeruginosa VIM-2 metallo-beta-lactamase; AID 1527; 0.89% of 290,000 active; purified VIM-2, nitrocefin hydrolysis, epi-absorbance fluorescence; inhibition, % at 5.6 µM;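 active means inhibition above the mean of all tested compounds plus 3 SD, cutoff set per screening run, cut at about 7.5% in these data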;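 further: red hydrolysis product quenches plate fluorescence so inhibitors raise well fluorescence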
TMEM16A act: mouse TMEM16A channel activation, primary screen; Q8BHY3; HEK293 TMEM16A/YFP-H148Q/I152L, iodide quench fluorescence; stronger effect = lower value; B-score at 10 µM; 0.3% of 340,000 active;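 active means fluorescence-ratio B-score plate-corrected deviation score at least 3 library SD below zero, with starting fluorescence score within 5 deviations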;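 further: channel opened by trigger with iodide after compound preincubation; score built on the fluorescence ratio of max minus min over baseline; more negative score means more quench and so TMEM16A activation or potentiation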
CHT block: inhibitors of human choline transporter CHT; Q9GZV3; CHT-expressing cells, membrane potential dye, choline response; stronger effect = lower value; B-score at 10 µM; 0.86% of 310,000 active;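 active means B-score over 3 SD under the library average, and starting fluorescence ratio not unusually high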;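 further: choline stimulus applied at its EC90 after an EC20 pre-addition; B-score computed on integrated fluorescence ratio after choline addition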
Large screens that a line does not name were inactive; ! = not active in a repeat.

Cc1ccc2nc3c(cc(C(=O)NCC4CCCO4)c(=N)n3C3CCCC3)c(=O)n2c1 (stereo unspecified)	VIM-2 inh 7.9
CCSc1nc(N)c2c3c(sc2n1)CN(C)CC3	CHT PAM 6.29, VIM-2 inh 8.5 (no result: TMEM16A act)
CCc1ccc2c(CC(=O)Nc3nnc(C4CC4)s3)coc2c1	IMP-1 inh 61.0
CC(C1CC1)N(Cc1ccccc1)C(=S)Nc1cccc(C(F)(F)F)c1 (stereo unspecified)	TMEM16A inh 100
Clc1ccc(N=c2ssnc2Cl)cc1	TMEM16A inh 100
Cc1ccc(-n2c(SCC(N)=O)nc3c(oc4ccccc43)c2=O)cc1	none
COc1ccccc1NS(=O)(=O)c1cc(N)ccc1N1CCOCC1	none (no result: IMP-1 inh, CHT PAM, TMEM16A inh, VIM-2 inh, CHT block)
COc1cc2sc(-c3ccc(S(C)(=O)=O)cc3)c(C#CCO)c2cc1OC	none (no result: IMP-1 inh, CHT PAM, TMEM16A inh, VIM-2 inh, CHT block)
O=C1Cc2cc(O)ccc2O1	none (no result: IMP-1 inh, CHT PAM, TMEM16A inh, VIM-2 inh, CHT block)
S=C(NCc1ccco1)NCC(c1ccco1)N1CCCCC1 (stereo unspecified)	none
CCc1nnc(NS(=O)(=O)c2ccc(NC(=S)NC(=O)/C=C/c3ccccc3)cc2)s1	none
O=C(CN1C(=O)c2ccccc2S1(=O)=O)Nc1cc(S(=O)(=O)N2CCCCC2)ccc1Cl	none (no result: IMP-1 inh, CHT PAM, TMEM16A inh, VIM-2 inh, CHT block)
Cc1ccc2occ(/C=N/NC(=O)c3ccc(Cl)cc3)c(=O)c2c1	none
CCOC(=O)c1c(NC(=O)C2C3CCC(O3)C2C(=O)O)sc2c1CCC(CC)C2 (stereo unspecified)	none
CC(C)Oc1cc2oc(=O)c3c(c2cc1Cl)CCC3	none
COc1ccc2c(c1)cc(C(=O)N[C@@H](CCSC)C(=O)N1CCC[C@H]1C(=O)O)n2C	VIM-2 inh 11.9
Nc1nc(NCCCN2CCOCC2)nc(Nc2cccc(F)c2)c1[N+](=O)[O-]	VIM-2 inh 9.7
C#CCOCCOCCOCCNc1nc(N2CCN(C(=O)CCCCCCCCCCNC(=O)[C@@H](CCSC)n3cc(CCO)nn3)CC2)nc(N2CCN(C(=O)CCCCCCCCCCNC(=O)[C@H]([C@@H](C)CC)n3cc(CCCCCN)nn3)CC2)n1	TMEM16A inh 100 (no result: IMP-1 inh, VIM-2 inh, TMEM16A act)
CCOC(=O)CCn1nc(-c2ccc(Cl)cc2)cc1N	none
NNC(=O)c1sccc1OCc1ccc(F)cc1	none
O=C(CCN1C(=O)/C(=C/c2ccccc2Cl)SC1=S)NC1CCCC1	none
O=C(NCc1ccncc1)c1cccc(S(=O)(=O)Nc2ccc(F)cc2)c1	none (no result: IMP-1 inh, CHT PAM, TMEM16A inh, VIM-2 inh, CHT block)
COc1ccc(/C=C(/C(=O)c2cccs2)N2C=CC=CC2=C(C#N)C#N)cc1	TMEM16A act -5 (no result: CHT PAM, TMEM16A inh, CHT block)
Cc1ccc(C(=O)c2c(C)oc3c2C(=O)C(=O)c2ccccc2-3)cc1	TMEM16A inh 25, TMEM16A act -17.9
CCCc1cc(=O)oc2cc(OCC(=O)NCC(O)c3ccccc3)ccc12 (stereo unspecified)	IMP-1 inh 42
CCCCC1=CC2=CC(=O)C(C)(OC(=O)c3ccc(Cl)nc3)C(=O)C2=CO1 (stereo unspecified)	none (no result: IMP-1 inh, VIM-2 inh, TMEM16A act)
Cn1c(SCC(=O)n2c3c(c4ccccc42)CCCC3)nnc1-c1ccccc1	VIM-2 inh 8.7
[N-]=[N+]=NC[C@H](Cc1ccccc1)N1CC[C@@H](O)CCC1=O	none
NC(=O)c1ccc(NC(=O)COC(=O)CNC(=O)c2sc3ccccc3c2Cl)cc1	none (no result: IMP-1 inh, CHT PAM, TMEM16A inh, VIM-2 inh, CHT block)
c1cncc(Nc2c3ccccc3nc3ccccc23)c1	VIM-2 inh 10
CCS(=O)(=O)n1nc(-c2ccc(Cl)cc2)nc1SCc1ccccc1	TMEM16A inh 25 (no result: TMEM16A act)
CCN(CC)S(=O)(=O)c1cc(NC(=O)CNc2cccc(S(=O)(=O)N3CCCC3)c2)ccc1C	TMEM16A inh 100 (no result: IMP-1 inh, VIM-2 inh)
CSCCC(NC(=O)c1ccccc1Cl)C(=O)N(C)Cc1cccs1 (stereo unspecified)	none
Cc1c(OC(C)C(=O)NCC(O)c2ccccc2)ccc2c3c(c(=O)oc12)CCCC3 (stereo unspecified)	VIM-2 inh 11
Cc1ccccc1OCC(=O)Nc1ccc(Cc2ccncc2)cc1	none
COC(=O)CNC(c1ccccc1)c1cc(C)ccc1NC(=O)CNC(=O)OCc1ccccc1 (stereo unspecified)	none
Clc1cccc(Cl)c1CSc1nnc([C@@H]2CCCN2)o1	IMP-1 inh 5.0
O=C1C(Cc2ccccc2)Nc2ncnc(N3CCN(c4ccccc4)CC3)c2N1Cc1ccc(Cl)cc1 (stereo unspecified)	none (no result: IMP-1 inh, VIM-2 inh)
O=C(CN1C(=O)/C(=C/c2ccc(F)cc2)SC1=S)NC1C=CS(=O)(=O)C1 (stereo unspecified)	IMP-1 inh 4.8
O=C(CCS(=O)(=O)c1ccccc1)Nc1ccc(Cl)cn1	none
O=C(Cc1ccccc1)Nc1nc(=O)c2ccccc2s1	VIM-2 inh 11.0
Cc1c(CC(=O)O)c(=O)oc2c(C)c(OCc3nn[nH]n3)ccc12	TMEM16A act -4.94
O=C(Nc1nccs1)C1CC(=O)N(c2ccc(F)cc2)C1 (stereo unspecified)	none
CC1CN(C(=O)c2ccc(-c3cccc(C(F)(F)F)c3)o2)CC(C)O1 (stereo unspecified)	none (no result: IMP-1 inh, VIM-2 inh)
O=C(O)c1ccc(S(=O)(=O)c2ccc3c(c2)C(=O)N(NC(=O)c2ccccc2)C3=O)cc1	IMP-1 inh 5.1
Cc1ccc(S(=O)(=O)N2CCC(C(=O)OCC(=O)NCc3cccc(Cl)c3)CC2)cc1C	none (no result: IMP-1 inh, CHT PAM, TMEM16A inh, VIM-2 inh, CHT block)
C#CCOCCOCCOCCNc1nc(N2CCN(C(=O)CCCCCCCCCCNC(=O)Cn3cc(CCCCCN)nn3)CC2)nc(N2CCN(C(=O)CCCCCCCCCCNC(=O)[C@H]([C@@H](C)CC)n3cc(CCCCCN)nn3)CC2)n1	TMEM16A inh 25, TMEM16A act -13.5 (no result: IMP-1 inh, VIM-2 inh)
O=C(Cc1cc(=O)[nH][nH]1)N/N=C/c1c(Cl)cccc1Cl	IMP-1 inh 7.5!
O=[N+]([O-])c1ccccc1Oc1ccc(S(=O)(=O)N2CCOCC2)cc1	none (no result: IMP-1 inh, CHT PAM, TMEM16A inh, VIM-2 inh, CHT block)
CCOC(=O)C1=C(C)N=c2s/c(=C\c3ccc(O)c([N+](=O)[O-])c3)c(=O)n2C1c1ccccc1OC (stereo unspecified)	TMEM16A inh 100
CC(C)CC(c1nnnn1C1CCCC1)N1CCN(C(=O)c2ccco2)CC1 (stereo unspecified)	none
O=C(NCCN1CCN(c2ccccc2F)CC1)C1CCCN(S(=O)(=O)c2cnc[nH]2)C1 (stereo unspecified)	TMEM16A act -17.8
CC(C)(C)C1CCc2c(sc(NC(=O)c3cc(C4CC4)on3)c2C#N)C1 (stereo unspecified)	IMP-1 inh 4.9
O=C(CNS(=O)(=O)c1ccccc1F)NNC(=O)c1ccc(Br)cc1	none (no result: IMP-1 inh, CHT PAM, TMEM16A inh, VIM-2 inh, CHT block)
O=C(CN(CCc1ccccc1)Cc1ccccc1)Oc1ccccc1P(=O)(O)O	VIM-2 inh 11.0
O=C(CCCn1c(=O)c2cccn2c2cccnc21)NCc1cccc(Br)c1	IMP-1 inh 7.2
